Data: ChEMBL document CHEMBL3864121, “Development of ebsulfur analogues as potent antibacterials against methicillin-resistant Staphylococcus aureus” (Bioorg Med Chem, 2016)
Values after ≈ are worked out from the molar mass of the structure shown.

Legend:
Format in all cases: functional
Staphylococcus aureus [1] = assay: Antibacterial activity against methicillin-resistant Staphylococcus aureus USA300 measured after overnight incubation by broth double-dilution method
Procedure, shortened: (§1)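 MIC by broth double-dilution in liquid Mueller-Hinton medium. Values are reported in µg/mL.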

Staphylococcus aureus [2] = assay: Antibacterial activity against methicillin-resistant Staphylococcus aureus BRS3 measured after overnight incubation by broth double-dilution method; procedure, shortened: as §1
Staphylococcus aureus [3] = assay: Antibacterial activity against methicillin-resistant Staphylococcus aureus USA200 measured after overnight incubation by broth double-dilution method; procedure, shortened: as §1
Enterococcus = assay: Antibacterial activity against Vancomycin-resistant Enterococcus measured after overnight incubation by broth double-dilution method; procedure, shortened: as §1
Staphylococcus aureus [4] = assay: Antibacterial activity against methicillin-sensitive Staphylococcus aureus ATCC 6538 measured after overnight incubation by broth double-dilution method; procedure, shortened: as §1
Staphylococcus aureus [5] = assay: Antibacterial activity against methicillin-resistant Staphylococcus aureus G6 measured after overnight incubation by broth double-dilution method; procedure, shortened: as §1
Staphylococcus aureus [6] = assay: Antibacterial activity against methicillin-resistant Staphylococcus aureus NRS77 measured after overnight incubation by broth double-dilution method; procedure, shortened: as §1
Staphylococcus aureus [7] = assay: Antibacterial activity against methicillin-sensitive Staphylococcus aureus ATCC 25923 measured after overnight incubation by broth double-dilution method; procedure, shortened: as §1
Staphylococcus aureus [8] = assay: Antibacterial activity against methicillin-resistant Staphylococcus aureus 1 measured after overnight incubation by broth double-dilution method; procedure, shortened: as §1
[9] = tested on: Staphylococcus epidermidis; assay: Antibacterial activity against Staphylococcus epidermidis ATCC 35984 measured after overnight incubation by broth double-dilution method; details: RP62A
Procedure, shortened: (§2)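 MIC by broth double-dilution in Mueller-Hinton medium. Re-testing at the time-kill inoculum used 1×10^6 CFU/mL.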

Staphylococcus aureus [10] = assay: Antibacterial activity against methicillin-resistant Staphylococcus aureus C7 measured after overnight incubation by broth double-dilution method; procedure, shortened: as §1
Staphylococcus aureus [11] = assay: Antibacterial activity against methicillin-resistant Staphylococcus aureus S22 measured after overnight incubation by broth double-dilution method; procedure, shortened: as §1
Staphylococcus aureus [12] = assay: Antibacterial activity against methicillin-resistant Staphylococcus aureus USA600 measured after overnight incubation by broth double-dilution method; procedure, shortened: as §1
Staphylococcus aureus [13] = assay: Antibacterial activity against methicillin-resistant Staphylococcus aureus G1 measured after overnight incubation by broth double-dilution method; procedure, shortened: as §1
Staphylococcus aureus [14] = assay: Antibacterial activity against methicillin-resistant Staphylococcus aureus C19 measured after overnight incubation by broth double-dilution method; procedure, shortened: as §1
Enterococcus faecalis [15] = assay: Antibacterial activity against Enterococcus faecalis ATCC 49533 measured after overnight incubation by broth double-dilution method; procedure, shortened: as §2
Staphylococcus aureus [16] = assay: Antibacterial activity against methicillin-resistant Staphylococcus aureus NRS51 measured after overnight incubation by broth double-dilution method; procedure, shortened: as §1
Staphylococcus aureus [17] = assay: Antibacterial activity against methicillin-resistant Staphylococcus aureus USA100 measured after overnight incubation by broth double-dilution method; procedure, shortened: as §1
Staphylococcus aureus [18] = assay: Antibacterial activity against methicillin-resistant Staphylococcus aureus 2 measured after overnight incubation by broth double-dilution method; procedure, shortened: as §1
Staphylococcus aureus [19] = assay: Antibacterial activity against methicillin-sensitive Staphylococcus aureus ATCC 29213 measured after overnight incubation by broth double-dilution method; procedure, shortened: as §1
Staphylococcus aureus [20] = assay: Antibacterial activity against methicillin-resistant Staphylococcus aureus C16 measured after overnight incubation by broth double-dilution method; procedure, shortened: as §1
Staphylococcus aureus [21] = assay: Antibacterial activity against methicillin-resistant Staphylococcus aureus C14 measured after overnight incubation by broth double-dilution method; procedure, shortened: as §1
Enterococcus faecalis [22] = assay: Antibacterial activity against Enterococcus faecalis ATCC 29212 measured after overnight incubation by broth double-dilution method; procedure, shortened: as §2
[23] = tested on: Mycolicibacterium smegmatis; assay: Antibacterial activity against Mycobacterium smegmatis MC2-155 measured after overnight incubation by broth double-dilution method; details: str. MC2 155; procedure, shortened: as §1
Staphylococcus aureus [24] = assay: Antibacterial activity against methicillin-resistant Staphylococcus aureus G14 measured after overnight incubation by broth double-dilution method; procedure, shortened: as §1
Enterococcus faecium = assay: Antibacterial activity against Enterococcus faecium BM4105-RF measured after overnight incubation by broth double-dilution method; procedure, shortened: as §1
Staphylococcus aureus [25] = assay: Antibacterial activity against methicillin-resistant Staphylococcus aureus S14 measured after overnight incubation by broth double-dilution method; procedure, shortened: as §1
Staphylococcus aureus [26] = assay: Antibacterial activity against methicillin-resistant Staphylococcus aureus C2 measured after overnight incubation by broth double-dilution method; procedure, shortened: as §1
Staphylococcus aureus [27] = assay: Antibacterial activity against methicillin-resistant Staphylococcus aureus NRS4 measured after overnight incubation by broth double-dilution method; procedure, shortened: as §1
Staphylococcus aureus [28] = assay: Antibacterial activity against methicillin-resistant Staphylococcus aureus S24 measured after overnight incubation by broth double-dilution method; procedure, shortened: as §1
Staphylococcus aureus [29] = assay: Antibiofilm activity against methicillin-sensitive Staphylococcus aureus ATCC 6538 assessed as reduction of biofilm at 62..5 ug/ml measured after 24 hrs by crystal violet staining based method relative to control; design: scale not given: the % may be the effect or the level left
Staphylococcus aureus [30] = assay: Antibacterial activity against methicillin-resistant Staphylococcus aureus G12 measured after overnight incubation by broth double-dilution method; procedure, shortened: as §1
Staphylococcus aureus [31] = assay: Antibacterial activity against methicillin-resistant Staphylococcus aureus S17 measured after overnight incubation by broth double-dilution method; procedure, shortened: as §1
Staphylococcus aureus [32] = assay: Antibacterial activity against methicillin-resistant Staphylococcus aureus C1 measured after overnight incubation by broth double-dilution method; procedure, shortened: as §1
Listeria monocytogenes = assay: Antibacterial activity against Listeria monocytogenes ATCC 19115 measured after overnight incubation by broth double-dilution method; procedure, shortened: as §2
Staphylococcus aureus [33] = assay: Antibacterial activity against methicillin-resistant Staphylococcus aureus ATCC 33591 measured after overnight incubation by broth double-dilution method; procedure, shortened: as §1

O=c1c2ccccc2sn1-c1ccc(F)cc1
MIC (Staphylococcus aureus [1]): 2 µg/mL (≈ 8.15 µM)
MIC (Staphylococcus aureus [2]): 3.9 µg/mL (≈ 15.9 µM)
MIC (Staphylococcus aureus [3]): 3.9 µg/mL (≈ 15.9 µM)
MIC (Enterococcus): 2 µg/mL (≈ 8.15 µM)
MIC (Staphylococcus aureus [4]): 3.9 µg/mL (≈ 15.9 µM)
MIC (Staphylococcus aureus [5]): 3.9 µg/mL (≈ 15.9 µM)
MIC (Staphylococcus aureus [6]): 3.9 µg/mL (≈ 15.9 µM)
MIC (Staphylococcus aureus [7]): 2 µg/mL (≈ 8.15 µM)
MIC (Staphylococcus aureus [8]): 3.9 µg/mL (≈ 15.9 µM)
MIC [9]: 2 µg/mL (≈ 8.15 µM)
MIC (Staphylococcus aureus [10]): 1 µg/mL (≈ 4.08 µM)
MIC (Staphylococcus aureus [11]): 2 µg/mL (≈ 8.15 µM)
MIC (Staphylococcus aureus [12]): 2 µg/mL (≈ 8.15 µM)
MIC (Staphylococcus aureus [13]): 2 µg/mL (≈ 8.15 µM)
MIC (Staphylococcus aureus [14]): 2 µg/mL (≈ 8.15 µM)
MIC (Enterococcus faecalis [15]): > 125 µg/mL
MIC (Staphylococcus aureus [16]): 3.9 µg/mL (≈ 15.9 µM)
MIC (Staphylococcus aureus [17]): 2 µg/mL (≈ 8.15 µM)
MIC (Staphylococcus aureus [18]): 2 µg/mL (≈ 8.15 µM)
MIC (Staphylococcus aureus [19]): 3.9 µg/mL (≈ 15.9 µM)
MIC (Staphylococcus aureus [20]): 3.9 µg/mL (≈ 15.9 µM)
MIC (Staphylococcus aureus [21]): 3.9 µg/mL (≈ 15.9 µM)
MIC (Enterococcus faecalis [22]): 62.5 µg/mL (≈ 255 µM)
MIC [23]: 1 µg/mL (≈ 4.08 µM)
MIC (Staphylococcus aureus [24]): 2 µg/mL (≈ 8.15 µM)
MIC (Enterococcus faecium): 31.3 µg/mL (≈ 128 µM)
MIC (Staphylococcus aureus [25]): ≤ 0.25 µg/mL
MIC (Staphylococcus aureus [26]): 3.9 µg/mL (≈ 15.9 µM)
MIC (Staphylococcus aureus [27]): 3.9 µg/mL (≈ 15.9 µM)
MIC (Staphylococcus aureus [28]): 2 µg/mL (≈ 8.15 µM)
Activity (Staphylococcus aureus [29]): 10%
MIC (Staphylococcus aureus [30]): 2 µg/mL (≈ 8.15 µM)
MIC (Staphylococcus aureus [31]): 3.9 µg/mL (≈ 15.9 µM)
MIC (Staphylococcus aureus [32]): 2 µg/mL (≈ 8.15 µM)
MIC (Listeria monocytogenes): 2 µg/mL (≈ 8.15 µM)
MIC (Staphylococcus aureus [33]): 1 µg/mL (≈ 4.08 µM)
